Activity calls are given as the source filed them. No cut-off for these calls is given here.
Experiments:
[1] = biological target: Serine/threonine-protein kinase PAK 4 (Homo sapiens, UniProt O96013); test: Inhibition of PAK4 (unknown origin)
[2] = test system: C32; test: Antiproliferative activity against human C32 cells assessed reduction in cell viability incubated for 4 days in presence of 4-(2-(1H-indazol-4-yl)-6-((4-(methylsulfonyl)piperazin-1-yl)methyl)thieno[3,2-d]pyrimidin-4-yl)morpholine by celltiter-glo assay; format: functional; conditions: time 4 day
How it was run: (§1)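 4-day CellTiter-Glo viability read-out on melanoma lines, cells exposed to increasing concentrations of each inhibitor alone and in combination.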

[3] = test system: COLO-829; test: Antiproliferative activity against human COLO-829 cells assessed reduction in cell viability incubated for 4 days in presence of 4-(2-(1H-indazol-4-yl)-6-((4-(methylsulfonyl)piperazin-1-yl)methyl)thieno[3,2-d]pyrimidin-4-yl)morpholine by celltiter-glo assay; format: functional; conditions: time 4 day; how it was run: as §1
[4] = test system: 537-mel; test: Antitumor activity against human 537-mel cells harboring PTEN null mutation xenografted in mouse assessed as tumor growth inhibition at 5 mg/kg, po; format: functional; conditions: read-out: TGI
How it was run: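 Mice carrying human tumor xenografts dosed orally once daily for 21 consecutive days. Tumor volume measured by calipers as (L×W×W)/2. %TGI = 100×[1 − AUC(treatment/day)/AUC(vehicle/day)], using the area under the fitted growth curve relative to vehicle.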

[5] = test system: RPMI-7951; test: Antiproliferative activity against human RPMI-7951 cells assessed reduction in cell viability incubated for 4 days in presence of 4-(2-(1H-indazol-4-yl)-6-((4-(methylsulfonyl)piperazin-1-yl)methyl)thieno[3,2-d]pyrimidin-4-yl)morpholine by celltiter-glo assay; format: functional; conditions: time 4 day; how it was run: as §1
[6] = biological target: Serine/threonine-protein kinase MARK2 (Homo sapiens, UniProt Q7KZI7); test: Inhibition of EMK1 (unknown origin)
[7] = test system: A2058; test: (§2) Antitumor activity against human A2058 cells harboring BRAF V600E/PTEN deletion mutant xenografted in mouse assessed as increase in Bims level at 15 mg/kg, po administered every third day for 21 days and measured after 8 hrs post dose by Western blot analysis; format: functional, organism-based; conditions: time 512.0 hrs
[8] = biological target: Mitogen-activated protein kinase kinase kinase kinase 3 (Homo sapiens, UniProt Q8IVH8); test: Inhibition of MAP4K3 (unknown origin)
Chain of Mitogen-activated protein kinase kinase kinase kinase 3 (Q8IVH8 whole entry): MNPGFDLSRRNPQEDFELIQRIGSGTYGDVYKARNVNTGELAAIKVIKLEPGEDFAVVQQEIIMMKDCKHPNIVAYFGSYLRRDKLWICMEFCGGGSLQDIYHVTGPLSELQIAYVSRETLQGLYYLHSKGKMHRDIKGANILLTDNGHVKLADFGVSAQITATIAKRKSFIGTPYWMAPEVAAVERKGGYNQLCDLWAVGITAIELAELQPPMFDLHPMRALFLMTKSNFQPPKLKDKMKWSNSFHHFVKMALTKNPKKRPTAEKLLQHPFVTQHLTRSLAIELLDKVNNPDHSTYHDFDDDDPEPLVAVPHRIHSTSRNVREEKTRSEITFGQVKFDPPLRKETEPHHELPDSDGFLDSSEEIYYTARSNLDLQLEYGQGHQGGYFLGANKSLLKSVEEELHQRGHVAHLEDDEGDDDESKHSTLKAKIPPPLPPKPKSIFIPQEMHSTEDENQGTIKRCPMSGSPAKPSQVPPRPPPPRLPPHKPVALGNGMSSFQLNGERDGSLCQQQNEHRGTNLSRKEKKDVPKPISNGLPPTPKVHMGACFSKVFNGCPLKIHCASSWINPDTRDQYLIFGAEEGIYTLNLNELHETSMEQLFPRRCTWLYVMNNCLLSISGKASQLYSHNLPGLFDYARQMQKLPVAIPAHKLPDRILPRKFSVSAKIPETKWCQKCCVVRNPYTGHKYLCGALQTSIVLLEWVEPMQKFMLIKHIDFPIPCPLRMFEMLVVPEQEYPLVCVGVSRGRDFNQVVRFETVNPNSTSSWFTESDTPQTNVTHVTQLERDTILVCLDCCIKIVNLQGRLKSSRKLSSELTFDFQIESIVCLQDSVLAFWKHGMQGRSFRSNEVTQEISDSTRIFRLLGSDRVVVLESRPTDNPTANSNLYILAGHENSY

[9] = biological target: RAC-beta serine/threonine-protein kinase (Homo sapiens, UniProt P31751); test: Inhibition of Akt2 (unknown origin)
Chain of RAC-beta serine/threonine-protein kinase (P31751 whole entry): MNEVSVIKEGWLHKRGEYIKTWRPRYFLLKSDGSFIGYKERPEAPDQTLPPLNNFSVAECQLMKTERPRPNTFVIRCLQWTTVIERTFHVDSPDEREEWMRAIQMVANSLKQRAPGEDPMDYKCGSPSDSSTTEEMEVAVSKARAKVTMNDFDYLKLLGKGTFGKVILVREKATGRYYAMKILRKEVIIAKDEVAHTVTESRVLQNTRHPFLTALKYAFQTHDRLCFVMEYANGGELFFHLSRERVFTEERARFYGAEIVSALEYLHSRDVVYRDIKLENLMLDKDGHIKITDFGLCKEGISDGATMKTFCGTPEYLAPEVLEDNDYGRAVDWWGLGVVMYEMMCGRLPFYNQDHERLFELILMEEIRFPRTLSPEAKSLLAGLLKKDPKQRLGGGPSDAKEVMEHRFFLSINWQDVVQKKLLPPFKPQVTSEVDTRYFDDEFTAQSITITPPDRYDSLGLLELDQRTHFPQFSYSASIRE

[10] = test system: 888-mel; test: Inhibition of AKT phosphorylation in human 888-mel cells incubated for 24 hrs in presence of 4-(2-(1H-indazol-4-yl)-6-((4-(methylsulfonyl)piperazin-1-yl)methyl)thieno[3,2-d]pyrimidin-4-yl)morpholine by immunoblotting analysis; format: cell-based
[11] = biological target: Tyrosine-protein kinase SYK (Homo sapiens, UniProt P43405); test: Inhibition of SYK (unknown origin)
[12] = test system: DLD-1; test: Antitumor activity against human DLD-1 cells harboring KRAS G13D/IDH1 G97D/SMO T640A/APC I1417 mutant xenografted in mouse assessed as tumor growth inhibition at 5 mg/kg, po; format: functional; conditions: read-out: TGI
How it was run: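 Single-agent dose ranging in human tumor xenograft mice at 2.5, 5 or 10 mg/kg oral. Tumor volume was measured by caliper as (L×W×W)/2. %TGI = 100×[1 − AUC(treatment/d)/AUC(vehicle/d)] from the fitted growth curve per dose group, relative to vehicle.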

[13] = test system: MOLM-13; test: Antitumor activity against human MOLM-13 cells harboring FLT3 Y599_D600insFDFREYE and c-Cbl E366_Q409del mutant xenografted in mouse assessed as tumor growth inhibition at 5 mg/kg, po; format: functional; conditions: MOLM-13, read-out: TGI
How it was run: (§3)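 Human tumor xenografts in mice were dosed orally at the indicated mg/kg. Tumor volume was measured with calipers as (L×W×W)/2. %TGI = 100 × [1 − (AUC treatment/d)/(AUC vehicle/d)], using the area under the fitted tumor-growth curve per day for each dose group relative to vehicle.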

[14] = Antitumor activity against human A375.X1 cells xenografted in mouse assessed as tumor growth inhibition at 3 mg/kg, po administered once a day for 21 days; format: functional; conditions: A375.X1, 504 h, read-out: TGI, time 21 day
How it was run: (§4)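 Human tumor xenografts in mice. Drugs given orally, as single agents or combined with the PI3K inhibitor. Schedules were daily (QD) or every third day (Q3D) over 21 days. Tumor volume was measured by caliper as (L×W×W)/2. %TGI = 100×[1 − AUC(treatment/d)/AUC(vehicle/d)] from fitted growth curves, with group means. Tumor lysates were immunoblotted for pS6.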

[15] = biological target: Serine/threonine-protein kinase PAK 6 (Homo sapiens, UniProt Q9NQU5); test: Inhibition of PAK6 (unknown origin)
[16] = biological target: Serine/threonine-protein kinase 24 (Homo sapiens, UniProt Q9Y6E0); test: Inhibition of STK24 (unknown origin)
Chain of Serine/threonine-protein kinase 24 (Q9Y6E0 whole entry): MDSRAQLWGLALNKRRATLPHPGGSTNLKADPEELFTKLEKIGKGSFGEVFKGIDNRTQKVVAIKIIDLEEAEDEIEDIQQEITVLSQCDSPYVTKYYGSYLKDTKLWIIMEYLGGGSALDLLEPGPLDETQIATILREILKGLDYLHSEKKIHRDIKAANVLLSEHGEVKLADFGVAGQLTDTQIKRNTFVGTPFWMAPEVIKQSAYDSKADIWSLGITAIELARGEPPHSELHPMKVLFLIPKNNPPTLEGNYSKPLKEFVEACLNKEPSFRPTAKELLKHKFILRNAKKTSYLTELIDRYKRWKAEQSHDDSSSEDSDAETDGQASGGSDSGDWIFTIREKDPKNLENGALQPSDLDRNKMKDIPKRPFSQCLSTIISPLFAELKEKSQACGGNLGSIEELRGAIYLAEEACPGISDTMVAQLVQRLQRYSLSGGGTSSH

[17] = test system: A2058; test: Antitumor activity against human A2058 cells harboring BRAF V600E/PTEN deletion mutant xenografted in mouse assessed as suppression of S6 phosphorylation at 15 mg/kg, po administered every third day for 21 days and measured after 72 hrs post dose in presence of 4-(2-(1H-indazol-4-yl)-6-((4-(methylsulfonyl)piperazin-1-yl)methyl)thieno[3,2-d]pyrimidin-4-yl)morpholine by Western blot analysis; format: functional, organism-based; conditions: time 576.0 hrs; how it was run: as §4
[18] = test system: A2058; test: as §2, with “dose in presence of 4-(2-(1H-indazol-4-yl)-6-((4-(methylsulfonyl)piperazin-1-yl)methyl)thieno[3,2-d]pyrimidin-4-yl)morpholine” for “dose”; format: functional, organism-based; conditions: time 512.0 hrs
[19] = biological target: Ephrin type-B receptor 4 (Homo sapiens, UniProt P54760); test: Inhibition of EphB4 (unknown origin)
Chain of Ephrin type-B receptor 4 (P54760 whole entry): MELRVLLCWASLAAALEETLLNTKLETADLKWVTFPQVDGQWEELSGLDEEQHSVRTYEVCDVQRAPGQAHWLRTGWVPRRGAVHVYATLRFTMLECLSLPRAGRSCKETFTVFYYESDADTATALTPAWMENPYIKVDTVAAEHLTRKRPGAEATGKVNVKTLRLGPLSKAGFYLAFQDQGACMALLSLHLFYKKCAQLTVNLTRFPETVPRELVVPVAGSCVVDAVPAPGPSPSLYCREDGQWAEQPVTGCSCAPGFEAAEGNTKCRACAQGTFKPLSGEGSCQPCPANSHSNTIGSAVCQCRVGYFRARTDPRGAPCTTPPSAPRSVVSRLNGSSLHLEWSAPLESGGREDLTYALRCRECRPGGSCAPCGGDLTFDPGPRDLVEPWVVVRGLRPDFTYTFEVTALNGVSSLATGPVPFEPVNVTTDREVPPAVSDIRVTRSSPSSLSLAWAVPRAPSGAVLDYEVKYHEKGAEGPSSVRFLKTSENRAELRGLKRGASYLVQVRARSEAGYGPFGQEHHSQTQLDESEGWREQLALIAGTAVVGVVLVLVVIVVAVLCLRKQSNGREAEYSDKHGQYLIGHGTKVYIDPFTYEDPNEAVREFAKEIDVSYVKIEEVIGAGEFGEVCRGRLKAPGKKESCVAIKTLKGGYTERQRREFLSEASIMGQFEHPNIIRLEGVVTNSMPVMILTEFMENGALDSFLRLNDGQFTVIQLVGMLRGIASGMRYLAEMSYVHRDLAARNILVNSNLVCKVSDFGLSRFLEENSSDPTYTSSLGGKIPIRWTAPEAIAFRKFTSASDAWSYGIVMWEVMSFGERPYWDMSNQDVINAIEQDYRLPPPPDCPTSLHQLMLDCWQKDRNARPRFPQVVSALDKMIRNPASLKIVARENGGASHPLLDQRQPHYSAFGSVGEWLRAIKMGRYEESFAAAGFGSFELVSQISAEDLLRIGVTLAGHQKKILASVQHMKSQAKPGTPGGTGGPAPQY

[20] = biological target: Mitogen-activated protein kinase 1 (Homo sapiens, UniProt P28482); test: Inhibition of ERK2 (unknown origin)
Chain of Mitogen-activated protein kinase 1 (P28482 whole entry): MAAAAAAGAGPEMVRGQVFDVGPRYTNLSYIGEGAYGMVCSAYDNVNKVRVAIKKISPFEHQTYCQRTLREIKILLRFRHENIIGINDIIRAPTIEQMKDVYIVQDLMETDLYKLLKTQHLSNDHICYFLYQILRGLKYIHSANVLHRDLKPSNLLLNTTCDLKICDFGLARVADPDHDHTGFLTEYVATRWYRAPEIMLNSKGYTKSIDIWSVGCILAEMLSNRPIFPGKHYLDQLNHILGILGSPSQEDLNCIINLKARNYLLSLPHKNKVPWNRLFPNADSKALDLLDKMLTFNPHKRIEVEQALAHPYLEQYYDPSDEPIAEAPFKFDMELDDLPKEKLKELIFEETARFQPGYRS

[21] = biological target: Tyrosine-protein kinase BTK (Homo sapiens, UniProt Q06187); test: Inhibition of Btk (unknown origin)
[22] = biological target: CDK6/cyclin D3 (Homo sapiens, UniProt Q00534); test: Inhibition of CDK6/cyclinD3 (unknown origin); format: protein-complex assay
Chain of CDK6/cyclin D3 (P30281 whole entry): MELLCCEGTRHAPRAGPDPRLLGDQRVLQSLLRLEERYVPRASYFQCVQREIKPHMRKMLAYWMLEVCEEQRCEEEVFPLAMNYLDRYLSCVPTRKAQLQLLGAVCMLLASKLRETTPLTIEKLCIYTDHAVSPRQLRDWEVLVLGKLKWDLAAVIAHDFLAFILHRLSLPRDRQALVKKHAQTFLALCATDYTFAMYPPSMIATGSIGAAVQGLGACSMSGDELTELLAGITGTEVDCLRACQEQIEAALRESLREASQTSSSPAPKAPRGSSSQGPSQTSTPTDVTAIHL
Chain of CDK6/cyclin D3 (Q00534 whole entry): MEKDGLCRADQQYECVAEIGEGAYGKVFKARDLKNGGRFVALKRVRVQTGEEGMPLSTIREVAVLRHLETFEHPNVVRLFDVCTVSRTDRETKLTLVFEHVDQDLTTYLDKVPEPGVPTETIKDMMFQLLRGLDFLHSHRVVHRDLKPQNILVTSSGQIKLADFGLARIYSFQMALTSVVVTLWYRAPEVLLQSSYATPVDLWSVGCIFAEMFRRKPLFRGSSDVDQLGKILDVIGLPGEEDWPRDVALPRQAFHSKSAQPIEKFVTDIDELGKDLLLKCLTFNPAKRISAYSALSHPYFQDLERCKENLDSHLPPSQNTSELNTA

[23] = test system: A2058; test: Antitumor activity against human A2058 cells xenografted in mouse assessed as tumor growth inhibition at 20 mg/kg, po administered every third day for 21 days in presence of 4-(2-(1H-indazol-4-yl)-6-((4-(methylsulfonyl)piperazin-1-yl)methyl)thieno[3,2-d]pyrimidin-4-yl)morpholine; format: functional; conditions: A2058, 504 h, time 21 day, read-out: TGI; how it was run: as §4
[24] = biological target: Serine/threonine-protein kinase MARK1 (Homo sapiens, UniProt Q9P0L2); test: Inhibition of MARK1 (unknown origin)
[25] = test system: NCI-H2122; test: Antiproliferative activity against human NCI-H2122 cells assessed as reduction in cell viability incubated for 96 hrs in presence of 4-(2-(1H-indazol-4-yl)-6-((4-(methylsulfonyl)piperazin-1-yl)methyl)thieno[3,2-d]pyrimidin-4-yl)morpholine; format: functional, cell-based
[26] = test system: A-375; test: Antiproliferative activity against human A-375 cells assessed reduction in cell viability incubated for 4 days in presence of 4-(2-(1H-indazol-4-yl)-6-((4-(methylsulfonyl)piperazin-1-yl)methyl)thieno[3,2-d]pyrimidin-4-yl)morpholine by celltiter-glo assay; format: functional; conditions: time 4 day; how it was run: as §1
[27] = test system: NCI-H520; test: Antitumor activity against human NCI-H520 cells harboring TP53 W146 and CDKN2A G G45 mutant xenografted in mouse assessed as tumor growth inhibition at 10 mg/kg, po; format: functional; conditions: read-out: TGI; how it was run: as §3
[28] = biological target: Mitogen-activated protein kinase 3 (Homo sapiens, UniProt P27361); test: Inhibition of ERK1 (unknown origin)
Chain of Mitogen-activated protein kinase 3 (P27361 whole entry): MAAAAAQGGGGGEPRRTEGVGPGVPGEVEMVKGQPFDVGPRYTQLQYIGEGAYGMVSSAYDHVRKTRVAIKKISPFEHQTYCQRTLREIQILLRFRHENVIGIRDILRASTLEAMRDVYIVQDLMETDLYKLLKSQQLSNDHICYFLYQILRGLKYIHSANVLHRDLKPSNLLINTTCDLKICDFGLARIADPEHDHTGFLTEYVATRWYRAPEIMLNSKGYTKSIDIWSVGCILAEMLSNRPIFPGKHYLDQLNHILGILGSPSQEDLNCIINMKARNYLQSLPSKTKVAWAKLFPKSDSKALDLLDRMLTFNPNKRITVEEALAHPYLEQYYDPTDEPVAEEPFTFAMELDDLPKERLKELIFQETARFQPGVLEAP

Chain of Serine/threonine-protein kinase PAK 4 (O96013 whole entry): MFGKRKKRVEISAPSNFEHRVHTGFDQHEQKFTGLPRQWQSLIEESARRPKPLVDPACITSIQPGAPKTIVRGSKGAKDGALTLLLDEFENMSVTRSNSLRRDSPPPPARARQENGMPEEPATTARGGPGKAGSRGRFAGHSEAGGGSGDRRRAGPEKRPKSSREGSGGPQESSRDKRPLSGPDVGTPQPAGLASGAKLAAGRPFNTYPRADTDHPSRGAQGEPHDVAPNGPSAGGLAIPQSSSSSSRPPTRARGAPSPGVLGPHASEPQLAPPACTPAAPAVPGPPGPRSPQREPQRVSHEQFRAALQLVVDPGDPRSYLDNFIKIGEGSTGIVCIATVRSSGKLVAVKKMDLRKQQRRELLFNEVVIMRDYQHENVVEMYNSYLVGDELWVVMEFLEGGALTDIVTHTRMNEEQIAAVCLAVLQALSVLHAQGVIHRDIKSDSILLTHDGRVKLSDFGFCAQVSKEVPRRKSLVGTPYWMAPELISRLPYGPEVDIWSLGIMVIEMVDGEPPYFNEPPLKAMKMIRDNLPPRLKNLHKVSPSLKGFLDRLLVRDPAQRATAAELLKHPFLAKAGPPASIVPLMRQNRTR

- IC50 [1]: > 10 µM
- IC50 [6]: > 10 µM
- IC50 [8]: > 10 µM
- IC50 [9]: > 10 µM
- IC50 [11]: > 10 µM
- IC50 [15]: > 10 µM
- IC50 [16]: > 10 µM
- IC50 [19]: > 10 µM
- IC50 [20]: > 10 µM
- IC50 [21]: > 10 µM
- IC50 [22]: > 10 µM
- IC50 [24]: > 10 µM
- IC50 [28]: > 10 µM
SMILES: O=C(c1ccc(F)c(F)c1Nc1ccc(I)cc1F)N1CC(O)([C@@H]2CCCCN2)C1 [COBIMETINIB]
- Activity [2]: 60%
- Activity [3]: 60%
- inhibition in vivo at 5 mg/kg [4]: 94%
- Activity [5]: 60%
- Activity [7]: Active
- inhibition [10]: Active
- inhibition in vivo at 5 mg/kg [12]: 50.2%
- inhibition in vivo at 5 mg/kg [13]: -6%
- inhibition in vivo at 3 mg/kg [14]: 87%
- Activity [17]: Active
- Activity [18]: Active
- inhibition in vivo at 20 mg/kg [23]: 83%
- Activity [25]: inactive
- Activity [26]: 60%
- inhibition in vivo at 10 mg/kg [27]: 21%
